From ChEMBL document CHEMBL1154192, “A series of 1, 2-coupled indane dimers with mast cell stabilisation and smooth muscle relaxation properties” (Eur J Med Chem, 2009)

test system: Ileum; test: Inhibition of calcium-induced contraction in guinea pig ileum at 10 uM; assay type: functional; conditions: Cavia porcellus
Outline: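 Guinea-pig ileum was suspended in calcium-free Krebs solution containing 45 mM K+ and contracted by bringing bath calcium to 2.5 mM (sustained >40 min). At stable maximal contracture a single 1 × 10⁻⁵ M concentration was added. Inhibition is given as percentage of stimulated contraction, mean ± SEM, n = 6–12.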

| SMILES | inhibition at 10 µM [%] |
| --- | --- |
| CCC1(C2=CCc3ccccc32)Cc2ccccc2C1=O (stereo unspecified) | 49.6 |
| CCCCCC1(C2=CCc3ccccc32)Cc2ccccc2C1=O (stereo unspecified) | 18 |
| O=C1c2ccccc2CC1(Cc1ccccc1)C1=CCc2ccccc21 (stereo unspecified) | 18.9 |
| C=CCC1(C2=CCc3ccccc32)Cc2ccccc2C1O (stereo unspecified) | 79.5 |
| CC/C=C/CC1(C2=CCc3ccccc32)Cc2ccccc2C1=O (stereo unspecified) | 19.9 |
| COC(=O)c1ccc(CC2(C3=CCc4ccccc43)Cc3ccccc3C2=O)cc1 (stereo unspecified) | 31.5 |
| O=C(O)CC1(C2=CCc3ccccc32)Cc2ccccc2C1=O (stereo unspecified) | 1.8 |
| CC/C=C/CC1(C2=CCc3ccccc32)Cc2ccccc2C1O (stereo unspecified) | 25.6 |
| CCCC1(C2=CCc3ccccc32)Cc2ccccc2C1O (stereo unspecified) | 34.3 |
| CC1(C2=CCc3ccccc32)Cc2ccccc2C1=O (stereo unspecified) | 41.3 |
| COC(=O)CC1(C2=CCc3ccccc32)Cc2ccccc2C1=O (stereo unspecified) | 20.5 |
| CCCC1(C2=CCc3ccccc32)Cc2ccccc2C1=O (stereo unspecified) | 51.7 |

test system: Ileum; test: Inhibition of calcium-induced contraction in guinea pig ileum at 0.01 uM; assay type: functional; conditions: Cavia porcellus
Outline: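 Isolated guinea-pig ileum in high-potassium (45 mM), calcium-free modified Krebs solution. Sustained (>40 min) contractures were elicited by raising bath calcium to 2.5 mM with CaCl2. At stable maximum, a single concentration (1 × 10^-8 M) was added. Inhibition was expressed as a percentage of stimulated values, mean ± SEM, n = 6.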

| SMILES | inhibition at 0.01 µM [%] |
| --- | --- |
| COC(=O)C1=C(C)NC(C)=C(C(=O)OC)C1c1ccccc1[N+](=O)[O-] [NIFEDIPINE] | 48.1 |

test system: Ileum; test: Inhibition of calcium-induced contraction in guinea pig ileum at 0.03 to 10 uM; assay type: functional, tissue-based; conditions: Cavia porcellus
Outline: (§1)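 Isolated guinea-pig ileum in high-potassium (45 mM), calcium-free modified Krebs solution. Sustained contractures (>40 min) were elicited by raising bath CaCl2 to 2.5 mM. Once contraction reached a stable maximum, compound was added cumulatively (3 × 10⁻⁸ – […]). IC50 was calculated from the concentration-effect curve.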

| SMILES | IC50 [µM] |
| --- | --- |
| C=CCC1(C2=CCc3ccccc32)Cc2ccccc2C1O (stereo unspecified) | 6.2 |

test system: Ileum; test: Inhibition of calcium-induced contraction in guinea pig ileum at 0.001 to 0.1 uM; assay type: functional, tissue-based; conditions: Cavia porcellus
Outline: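 Isolated guinea-pig ileum in high-potassium (45 mM), calcium-free modified Krebs solution. CaCl2 was added to raise bath calcium to 2.5 mM, giving sustained (>40 min) contractures. At stable maximum, drug was added cumulatively at […] to 1 × 10^-7 M. Read-out was inhibition of contracture; IC50 was calculated from the concentration-effect curve.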

| SMILES | IC50 [µM] |
| --- | --- |
| COC(=O)C1=C(C)NC(C)=C(C(=O)OC)C1c1ccccc1[N+](=O)[O-] [NIFEDIPINE] | 0.0147 |

test system: Mast cell; test: Inhibition of compound 48/80-induced histamine release in Wistar rat peritoneal mast cell at 20 uM treated 10 mins before compound 48/80 challenge; assay type: functional; conditions: not given
Outline: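 Peritoneal cells were lavaged from female Wistar rats (250–350 g) into prewarmed (37 °C) HEPES-buffered salt solution, without purification. Cells were centrifuged, washed three times and held at 4 °C. Inhibition is given as percentage of stimulated release, mean ± SEM, n = 5–10.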

| SMILES | inhibition at 20 µM [%] |
| --- | --- |
| O=C(O)c1cc(=O)c2c(OCC(O)COc3cccc4oc(C(=O)O)cc(=O)c34)cccc2o1 [CROMOLYN SODIUM] | 9.1 |
| CCC1(C2=CCc3ccccc32)Cc2ccccc2C1=O (stereo unspecified) | 19.4 |
| CCCCCC1(C2=CCc3ccccc32)Cc2ccccc2C1=O (stereo unspecified) | -3.2 |
| O=C1c2ccccc2CC1(Cc1ccccc1)C1=CCc2ccccc21 (stereo unspecified) | 24.7 |
| C=CCC1(C2=CCc3ccccc32)Cc2ccccc2C1O (stereo unspecified) | -35.5 |
| CC/C=C/CC1(C2=CCc3ccccc32)Cc2ccccc2C1=O (stereo unspecified) | 32.5 |
| COC(=O)c1ccc(CC2(C3=CCc4ccccc43)Cc3ccccc3C2=O)cc1 (stereo unspecified) | -27.8 |
| O=C(O)CC1(C2=CCc3ccccc32)Cc2ccccc2C1=O (stereo unspecified) | 10.3 |
| CC/C=C/CC1(C2=CCc3ccccc32)Cc2ccccc2C1O (stereo unspecified) | 49.7 |
| CCCC1(C2=CCc3ccccc32)Cc2ccccc2C1O (stereo unspecified) | -26 |
| CC1(C2=CCc3ccccc32)Cc2ccccc2C1=O (stereo unspecified) | 15.6 |
| COC(=O)CC1(C2=CCc3ccccc32)Cc2ccccc2C1=O (stereo unspecified) | 21.9 |
| CCCC1(C2=CCc3ccccc32)Cc2ccccc2C1=O (stereo unspecified) | 41.2 |

test system: Ileum; test: Inhibition of calcium-induced contraction in guinea pig ileum; assay type: functional, tissue-based; conditions: Cavia porcellus; outline: as §1

| SMILES | IC50 [µM] |
| --- | --- |
| Cc1cc2c(c(C)c1CCO)C(=O)C(C)(C)C2 [PTEROSIN Z] | 1.3 |
| C=CCC1(C2=CCc3ccccc32)Cc2ccccc2C1O (stereo unspecified) | 6.2 |
| COC(=O)C1=C(C)NC(C)=C(C(=O)OC)C1c1ccccc1[N+](=O)[O-] [NIFEDIPINE] | 0.0147 |
